Key:
[1] = tested on: Caco-2 cell monolayers; assay: Uptake of Lac-NCTD and its nanoparticles into Caco-2 cell monolayers; assay type: in vitro ADME, human
Procedure, shortened: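 Monolayers grown 15 days from 1 × 10⁵ cells/cm² in plates, washed, preincubated 15 min at 37°C in HBSS pH 7.4, then exposed to drug or nanoparticle solution. After uptake (15 min, chosen within the linear range), cells were washed thrice with cold HBSS, scraped, homogenized and ultracentrifuged. Supernatant was assayed by reversed-phase HPLC, normalized to Bradford protein and given as mg/g protein, three determinations.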

[2] = tested on: Caco-2 cell monolayers; assay: Bidirectional transepithelial transport across Caco-2 cell monolayers; assay type: in vitro ADME, human
Procedure, shortened: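 Caco-2 cells (passage 30–50) seeded at 1 × 10⁵ cells/cm² on 1.1 cm² polycarbonate inserts (1 μm pores), used day 21 when TEER reached 700 Ω·cm² and phenol red permeability <0.5%/h. HBSS pH 7.4 preincubation 15 min, 37°C; drug or nanoparticles dosed apically or basolaterally; receiver sampled at 5–60 min with replacement; reversed-phase HPLC. Papp = dQ/dt/(A·C0); PDR from BL→AP and AP→BL; n = 3.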

[3] = cited from earlier work

In the case of Lactosyl-norcantharidin [Lac-NCTD], the “Effect of concentration on uptake” value ([1]; 100 μg/mL to 400 μg/mL) is reported as “Concentration dependence or saturation was observed”, the Uptake amount ([1]; 250 μg/mL, 4°C) is reported as 1.35 ± 0.13 mg/g protein and the “Time course of uptake” value ([1]; 250 μg/mL, 37°C) is reported as “linear in relation to time, from 0 minutes to 30 minutes”. The Uptake amount ([1]; 250 μg/mL, pH 6.0) was 0.82 ± 0.23 mg/g protein, the “Effect of P-gp inhibitor CyA on uptake” value ([1]; CyA 20 μmol/L) was “facilitate the uptake procedure” and the “Effect of MRP2 inhibitor MK-571 on uptake” value ([1]; MK-571 50 μmol/L) was “facilitate the uptake procedure”. For the same substance, the “Change of Papp apical to basolateral with CyA” value ([2]; 250 μg/mL, CyA 20 μmol/L) was “increased”, the “Change of Papp basolateral to apical with CyA” value ([2]; 250 μg/mL, CyA 20 μmol/L) was “decreased” and the “Change of Papp apical to basolateral with MK-571” value ([2]; 250 μg/mL, MK-571 50 μmol/L) was “significantly increased”. The “Change of Papp basolateral to apical with MK-571” value ([2]; 250 μg/mL, MK-571 50 μmol/L) was “lightly decreased”, the “Change of Papp with bypass transport enhancer SDCh” value ([2]; 250 μg/mL, SDCh 100 mmol/L, versus control) was “significantly increased” and the “Change of Papp with endocytosis inhibitor oxophenylarsine” value ([2]; 250 μg/mL, oxophenylarsine 25 mmol/L, versus control) was “no statistical difference”. The “Increase of Papp apical to basolateral with CyA” value ([2]; CyA 20 μmol/L added to the apical side) was 1.41 times, the “Increase of Papp apical to basolateral with MK-571” value ([2]; MK-571 50 μmol/L added to the apical side) was 2.29 times and the “Therapy efficiency compared with NCTD” value [3] was “significantly higher therapy efficiency”. The “Toxicity compared with NCTD” value [3] was “lower toxicity”.
